Experimental data from ChEMBL document CHEMBL1137395, “Synthesis and antiviral activity of 5-substituted cytidine analogues: identification of a potent inhibitor of viral RNA-dependent RNA polymerases” (J Med Chem, 2006).
Calls of active or inactive are those of the source. No cut-off for these calls is given here.

Key:
HeLa = assay: Viability of human HeLa S3 cells; type: functional; design: concentration or dose not given beside the values
Summary of the method: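 HeLa S3 cells exposed to compound for 7 h, then allowed to recover without compound for 24 h; viability recorded at four concentrations.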

Enterovirus C = assay: Antiviral activity against poliovirus in HeLa S3 cells assessed as reduction in viral titer; type: functional, organism-based
Summary of the method: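 HeLa S3 cells pretreated with compound 1 h, then infected with 10⁶ PFU poliovirus (high MOI); after 15 min adsorption, fresh medium containing compound added and infection run a further 6 h. Cell-associated virus titered by plaque assay.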

Coxsackievirus B3 = assay: Antiviral activity against coxsackievirus B3 in HeLa S3 cells assessed as reduction in viral titer; type: functional, organism-based
Summary of the method: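 HeLa S3 cells were pretreated with compound for 1 h, then infected with 10⁶ PFU CVB3 (high MOI). After 15 min of virus association, fresh medium containing compound was added and infection continued for 6 h. Cell-associated virus was titered by plaque assay. Cytotoxicity was checked separately after 7 h of treatment plus 24 h of recovery without compound.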

Human alphaherpesvirus 1 = assay: Antiviral activity against herpes simplex virus 1; type: functional, organism-based
Human alphaherpesvirus 2 = assay: Antiviral activity against herpes simplex virus 2; type: functional, organism-based
[1] = test system: Human immunodeficiency virus 1; assay: Antiviral activity against HIV1; type: functional, organism-based
Genome polyprotein = Genome polyprotein (Human poliovirus 1 Mahoney, UniProt P03300); assay: Binding affinity to poliovirus RNA dependent RNA polymerase; design: species or system Enterovirus C
Summary of the method: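 Purified poliovirus RdRP complexed with ³²P end-labeled symmetrical 10-mer RNA primer-template (S/S–G); nucleotide incorporation opposite G followed, products separated by denaturing PAGE; Kd and kpol derived from incorporation kinetics.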

Genome polyprotein, sequence (P03300 1749-2209 limits assumed): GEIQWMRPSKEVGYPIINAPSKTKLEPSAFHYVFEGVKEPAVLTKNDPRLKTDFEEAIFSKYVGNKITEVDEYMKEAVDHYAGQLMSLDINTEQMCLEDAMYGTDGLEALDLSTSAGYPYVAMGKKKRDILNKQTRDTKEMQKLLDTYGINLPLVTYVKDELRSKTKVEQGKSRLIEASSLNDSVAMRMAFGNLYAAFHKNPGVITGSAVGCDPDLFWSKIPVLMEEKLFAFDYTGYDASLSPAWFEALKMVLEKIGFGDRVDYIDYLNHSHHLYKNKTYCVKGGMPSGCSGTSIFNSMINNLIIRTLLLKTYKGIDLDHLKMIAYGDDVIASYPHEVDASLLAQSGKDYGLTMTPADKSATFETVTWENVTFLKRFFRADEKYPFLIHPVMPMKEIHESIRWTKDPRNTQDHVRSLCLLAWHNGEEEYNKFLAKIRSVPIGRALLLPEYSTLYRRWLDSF

| SMILES | Activity (HeLa) [%] | Activity (Enterovirus C) | Activity (Coxsackievirus B3) | other results |
| --- | --- | --- | --- | --- |
| Nc1nc(=O)n([C@H]2C[C@H](O)[C@@H](CO)O2)cc1Br | 93 | inactive | inactive |  |
| Nc1nc(=O)n([C@@H]2O[C@H](CO)[C@@H](O)[C@H]2O)cc1Br | 63 |  |  |  |
| Nc1cn([C@@H]2O[C@H](CO)[C@@H](O)[C@H]2O)c(=O)nc1N | 62 | Active | Active |  |
| Nc1nc(=O)n([C@H]2C[C@H](O)[C@@H](CO)O2)cc1[N+](=O)[O-] |  |  |  | Activity (Human alphaherpesvirus 1): Active; Activity (Human alphaherpesvirus 2): Active; Activity [1]: Active |
| NC(=O)c1ncn([C@@H]2O[C@H](CO)[C@@H](O)[C@H]2O)n1 [RIBAVIRIN] | 70 | Dose-dependent effect | Dose-dependent effect |  |
| Nc1nc(=O)n([C@@H]2O[C@H](CO)[C@@H](O)[C@H]2O)cc1[N+](=O)[O-] | 80 | Active | Active |  |
| Nc1nc(=O)n([C@@H]2O[C@H](CO[P@@](=O)(O)O[P@](=O)(O)OP(=O)(O)O)[C@@H](O)[C@H]2O)cc1[N+](=O)[O-] |  |  |  | Kd (Genome polyprotein): 1080 nM |
| Nc1nc(=O)n([C@H]2C[C@H](O)[C@@H](CO)O2)cc1O | 82 | inactive | inactive |  |
| Nc1nc(=O)n([C@@H]2O[C@H](CO)[C@@H](O)[C@H]2O)cc1O | 36 |  |  |  |
